# Source: PubChem BioAssay (The Scripps Research Institute Molecular Screening Center)
# CHRM5 PAM = human M5 muscarinic receptor positive allosteric modulators, primary screen, CHO-K1 cells, Fluo-8 calcium fluorescence. Muscarinic acetylcholine receptor M5 (Homo sapiens), P08912. CHO-K1 hM5, ACh EC20 PAM; 0% = ACh EC20, 100% = ACh EC100. activation, % at 3 µM. 0.3% of 360,000 active;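 active = activation above the run cutoff, the mean activation of all test compounds plus 3 SD, cut at about 18% in these data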
#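 Assay system: CHO-K1 hM5 cells. Also added: acetylcholine at EC20 concentration, added after compound. Dosing: 3 µM, single dose. Times: compound preincubation 140 s before EC20 acetylcholine addition. Signal: Fluo-8 calcium fluorescence. Measure: % activation relative to EC20 and EC100 ACh responses. Repeats: singlicate, one well per test compound.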
# M4 antag = human M4 muscarinic receptor antagonists, primary screen, CHO cells, Fluo-8 calcium fluorescence. Muscarinic acetylcholine receptor M4 (Homo sapiens), P08173. 0.73% of 360,000 active. CHO-hM4 cells, ACh EC80. inhibition, % at 3 µM. AID 624125, 2012;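 active = inhibition above its plate's cutoff, the mean inhibition of sample wells plus 3 SD, cut at about 27% in these data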;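 also: 0% = acetylcholine EC80 with DMSO and 100% = DMSO without agonist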
# Target sequence (P08173 whole entry, looked up): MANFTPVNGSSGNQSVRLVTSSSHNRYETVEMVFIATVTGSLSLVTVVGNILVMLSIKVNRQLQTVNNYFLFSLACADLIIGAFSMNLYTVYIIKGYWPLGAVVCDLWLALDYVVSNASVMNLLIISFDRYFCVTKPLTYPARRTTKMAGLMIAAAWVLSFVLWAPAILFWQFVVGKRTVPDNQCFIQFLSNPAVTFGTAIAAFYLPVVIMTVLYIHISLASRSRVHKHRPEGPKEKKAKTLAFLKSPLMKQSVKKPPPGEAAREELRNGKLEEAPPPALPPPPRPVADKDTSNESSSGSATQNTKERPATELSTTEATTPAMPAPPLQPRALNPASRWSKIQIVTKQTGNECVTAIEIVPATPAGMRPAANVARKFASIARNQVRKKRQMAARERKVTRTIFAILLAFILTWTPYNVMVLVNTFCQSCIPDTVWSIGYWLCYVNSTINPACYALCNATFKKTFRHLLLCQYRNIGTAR
# CHRM4 PAM = human M4 muscarinic receptor positive allosteric modulators, primary screen, CHO-K1 cells, Fluo-8 calcium fluorescence. activation, % at 3 µM. 0.4% of 360,000 active. Muscarinic acetylcholine receptor M4 (Homo sapiens), P08173. CHO-K1 hM4/Gqi5, ACh EC20; 0% = ACh EC20, 100% = maximal ACh. AID 624126, 2012;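 active = activation above its plate's cutoff, the mean activation of sample wells plus 3 SD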
# CHRM5 antagonist = human M5 muscarinic receptor antagonists, primary screen, CHO cells, Fluo-8 calcium fluorescence; Muscarinic acetylcholine receptor M5 (Homo sapiens), P08912; CHO-hM5 cells, ACh EC80; inhibition, % at 3 µM; 0.59% of 360,000 active;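 active = inhibition above a per-plate cutoff, the mean of that plate's test compounds plus 3 SD, cut at about 27% in these data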;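 also: 0% = acetylcholine EC80 with DMSO and 100% = DMSO without agonist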
# M4 ag = human M4 muscarinic receptor agonists, primary screen, CHO-K1 cells, Fluo-8 calcium fluorescence. Muscarinic acetylcholine receptor M4 (Homo sapiens), P08173. CHO-K1 hM4/Gqi5; vehicle 0%, full acetylcholine response 100%. activation, % at 3 µM. 0.14% of 360,000 active;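 active = activation above the run mean over all test wells plus 3 SD, cut at about 32% in these data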;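 also: peak over basal fluorescence ratio per well then scaled between controls; 0% = DMSO wells and 100% = acetylcholine at EC100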
# M5 ag = human M5 muscarinic receptor agonists, primary screen, CHO-K1 cells, Fluo-8 calcium fluorescence; CHO-K1 hM5 cells; 0% DMSO wells, 100% maximal acetylcholine response; activation, % at 3 µM; 0.19% of 360,000 active; AID 624037, 2012;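 active = activation above the run's mean over test compounds plus 3 SD, cut at about 23% in these data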;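 also: signal is peak over basal fluorescence ratio across the kinetic read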
# An asterisk follows results filed as active; . = no result shown. A selection: hits, their analogues and other compounds. The true share with any hit is near 1.8%.
SMILES,CHRM5 PAM,M4 antag,CHRM4 PAM,CHRM5 antagonist,M4 ag,M5 ag
COc1ccc(NC(=O)c2oc3ccc(S(=O)(=O)N4CCC5(CC4)OCCO5)cc3c2C)cc1,-24,26,-10,19,32*,12
COc1cc(NC(=S)NCc2cccnc2)cc(OC)c1,-1,0,-6,-5,1,-1
CCCNC(=O)N1C2=NC(C(=O)OC)=C(C(=O)OC)[C@@H]3N(Cc4ccccc4)c4ccccc4[C@]23C[C@H]1CO,20*,7,10,-9,0,7
O=C(Nc1cccc([N+](=O)[O-])c1)NN1CCCCCC1,-20,11,-4,30*,14,6
COc1ccc(NC(=O)C2c3ccccc3OCC(=O)N2Cc2ccc3c(c2)OCO3)cc1 (stereo unspecified),-6,3,-2,5,1,3
CC(C)Cn1c(=O)c(C(=O)Nc2ccncc2)c(O)c2ccccc21,-33,98*,-47,100*,1,-20
CCC1CCCCN1C(=O)c1cc(COc2ccc3ncccc3c2)on1 (stereo unspecified),-29,5,-12,41*,22,7
CCC(=O)N1CCc2cc(S(=O)(=O)NCCN3CCCCC3CC)ccc21 (stereo unspecified),24*,-6,1,-9,0,-10
O=C(NCCCN1CCOCC1)c1ccc(Cl)c([N+](=O)[O-])c1,8,1,-3,-3,1,-2
CC1(C)CC(=O)c2cc(C(=O)N3CCCC(C)(C)C3)c(=O)n(-c3ccccc3)c2C1,0,2,0,5,1,3
COC(=O)c1ccc2[nH]c(C)cc(=O)c2c1,1,55*,-18,-2,0,-3
O=C(/C=C/c1ccccc1)/C=C/c1ccccc1,-3,6,-2,3,-1,-3
Cc1ccc(NS(=O)(=O)c2c(C)[nH]c(C)c2C(=O)N2CCCC2)cc1Cl,32*,-2,9,8,4,7
O=C(CCN1C(=O)NC2(CCCC2)C1=O)Nc1ccc(-c2nc3ccccc3s2)cc1,-41,27*,-13,26,28,3
CCC[C@@H](CN1CCC[C@H]1CN1C(N)=NC[C@@H]1Cc1ccccc1)N1C[C@@H](Cc2ccccc2)N(CCCC2CCCC2)C1=N,-39,12,-13,21,0,-9
S=C(Nc1ccc(Cl)c(Cl)c1)NC1CCN(Cc2ccccc2)CC1,-14,38*,3,33*,46*,19
COC(=O)c1cc(S(=O)(=O)Nc2ccc(C)cn2)c[nH]1,-5,4,-4,27*,0,-1
O=[N+]([O-])c1ccc(COc2cccnc2)cc1,-3,-7,-4,3,2,0
O=C(Nc1ccc(F)c(Cl)c1)c1ccc2sc([C@@H]3O[C@H](CO)[C@H](O)[C@H](O)[C@H]3O)nc2c1,-2,-8,5,12,0,0
COc1ccc(-c2csc3nc(C)n(-n4cccc4)c(=O)c23)cc1,10,-1,3,-4,-3,-3
CC(C)Cn1c(=O)oc2ccccc21,1,-14,20*,-7,4,0
COc1ccc(Nc2nc(OC)nc(OC)n2)cc1,-2,2,0,5,1,-1
OC(c1ccccc1)c1nc(-c2ccc(F)c(Cl)c2)cs1 (stereo unspecified),0,-2,4,0,1,-1
Cc1cc(OCCn2ccnc2)cc(C)c1Cl,3,7,-4,10,3,-13
Cc1cc(C)n(CCCNC(=O)c2ccc3c(c2)NC(=O)CS3)n1,25*,-4,6,2,1,-12
